STAT1 act: STAT1 signaling activation | NIH 3T3 STAT1-luciferase reporter, IFN-gamma, luminescence; 100% = IFN-gamma alone, no compound | activation (% of control), % at 5.5 µM | actives 2.6% (n = 200,000) | AID 932;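 active = activation above the screen-wide mean activation plus 3 SD, cut at about 130% in these data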;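 note: raw ratio to IFN-gamma control signal so 100% means no change and 0% no light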
NF-kB neuron act: raises NF-kB expression in human neuronal cells | NF-kB reporter expression; stronger effect = higher value | fold change at 12.5 µM | actives 1.6% (n = 190,000); in the data active = fold change above about 3.3
APP 5'UTR act: activates APP 5'UTR luciferase reporter. SH-SY5Y APP 5'UTR luciferase reporter, luminescence; zero percent = DMSO vehicle wells. activation, % at 2 µM. actives 1% (n = 190,000);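 active = activation above a set limit, based on mean plus 3 SD of controls, cut at about 140% in these data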
STAT1 blocker: STAT1 signaling inhibition; NIH 3T3 STAT1-luciferase reporter, IFN-gamma, luminescence; AID 920; inhibition, % at 5.5 µM; actives 0.35% (n = 200,000);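 active = inhibition above a set limit, the mean inhibition across all tested compounds plus 3 SD, cut at about 34% in these data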;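 note: 0% = IFN-gamma with DMSO and 100% = IFN-gamma with 300 µM nifuroxazide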
STAT3 inh: inhibitors of IL-6 induced STAT3 signaling; U3A cells, IL-6 STAT3-luciferase reporter, luminescence; host cell line lacks STAT1; inhibition, % at 5.5 µM; AID 862; actives 0.89% (n = 190,000);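 active = inhibition above the mean inhibition across all screened compounds plus 3 SD, cut at about 44% in these data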;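 note: 0% = DMSO only wells and 100% = 100 µM nifuroxazide control wells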
STAT3 activator: increases IL-6 driven STAT3 reporter signal; U3A cells, IL-6 STAT3-luciferase reporter, luminescence; 100% = signal with IL-6 EC80 alone; activation (% of control), % at 5.6 µM; actives 0.91% (n = 190,000); AID 871;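 active = activation above the screen-wide mean of compound activation plus 3 SD, cut at about 130% in these data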;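 note: 0% = background luminescence of wells with medium and substrate only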
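Test system: human U3A cells carrying STAT3-luciferase construct; control set: IL-6-only wells as 100% reference; timing: compound pre-incubation 1 h before IL-6, then 6 h stimulation at 37 °C; also added: IL-6 stimulus at 33 ng/mL final; evaluation: % activation versus median of IL-6-stimulated wells; detection: reporter luminescence signal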
* = called active by the depositor; . = no result given. This is a sample that favours compounds with a hit; in the whole collection about 4.9% have one here.

SMILES	STAT1 act	NF-kB neuron act	APP 5'UTR act	STAT1 blocker	STAT3 inh	STAT3 activator
CC(Cc1c[nH]c2ccccc12)C(=O)O (configuration not stated)	95	1.4	-4	4	-14	112
Cc1cccc(C(=O)Oc2ccccc2/C=N/Nc2ccc([N+](=O)[O-])cc2)c1	90	1	-16	11	-10	107
CC(=O)NC(=S)Nc1ccc(-c2nc3ccc(C)cc3s2)cc1	125	3.7*	110	-27	1	106
CCn1cnc2cc(NC(=O)c3cccs3)ccc21	135*	2.5	76	-41	12	92
Cc1occc1C(=O)N/N=C/C(Br)=C/c1ccccc1	148*	6.4*	155*	-54	24	81
CCSc1nc(-c2ccc(OC)cc2)cc(-c2ccccc2)c1C#N	91	1	7	10	13	94
C=CCn1c(N)c(C(=O)Nc2ccccc2OC)sc1=S	99	0.85	-3	1	-1	105
CCOC(=O)N1CCC(NC(=O)c2cccc3c2C(=O)N(Cc2cccnc2)C3)CC1	83	0.39	-6	17	10	97
Cc1ccc(/C=N/NC(=O)c2ccoc2C)s1	139*	2.3	79	-44	-10	109
Cc1occc1C(=O)Nc1ccc(OCc2ccccc2)cc1	129*	3.3	119	-32	10	93
N/C(=N\OC(=O)c1cc(Cl)ccc1Cl)c1ccncc1	141*	1.9	24	-47	5	100
Cc1ccccc1OCCn1cnc2cc([N+](=O)[O-])ccc2c1=O	90	1.3	16	7	-6	110
Oc1cccc(-c2nc3ccc4ccccc4c3c3c2CCC3)c1	142*	3.8*	88	-45	-17	114
COc1ccc(-n2ncc3c(=O)n(Cc4c(F)cccc4Cl)cnc32)cc1	114	1.7	26	-17	-11	114
S=c1[nH]c2ccccc2o1	94	1.3	-1	6	-38	133*
CC1CCCC(NC(=O)COC(=O)CN2C(=O)C3CCCCC3C2=O)C1C (configuration not stated)	102	1	-66	-2	3	102
COc1ccc(OC)c(C(C)NC(=O)Nc2cccc(C(C)=O)c2)c1 (configuration not stated)	105	1.3	8	-6	2	109
Cc1cc(/C=C2\SC(N)=NC2=O)c(C)n1-c1ccc(F)cc1	107	1.8	13	-10	10	94
COc1ccc(C2Nc3ccccc3C(=O)N2C2CCCCC2)cc1 (configuration not stated)	106	1.3	23	-8	-13	112
CCOc1ccc(/C=N/n2c(SC)nnc2-c2ccccc2)cc1OCC	107	5.5*	12	-7	-1	101
Cc1ccccc1NC(=O)CC1(c2ccc(N(C)C)cc2)C(=O)c2ccccc2C1=O	95	1.1	-12	5	-1	102
CC(=O)c1c(C)[nH]c(C(=O)NCCN2CCC(C)CC2)c1C	106	1	27	-6	6	99
CCOc1ccc2nc(NC(=O)CSc3ccc(Cl)cc3)sc2c1	97	1.1	-14	3	-3	104
Fc1ccc(CSc2nnc(-c3cccs3)o2)cc1	118	2.2	24	-20	4	99
O=C(Nc1nc(-c2nc3ccccc3s2)cs1)C1COc2ccccc2O1 (configuration not stated)	132*	3	36	-34	-9	107
SMILES	STAT1 act	NF-kB neuron act	APP 5'UTR act	STAT1 blocker	STAT3 inh	STAT3 activator
Clc1cc(Cl)c(OCc2nc(-c3ccccn3)no2)cc1Cl	132*	5.2*	83	-35	14	91
Cc1nn(C)c(C(=O)N2CCOCC2)c1Cl	93	1.1	-28	8	0	100
O=C(O)c1ccc(N2C(=O)CC(N3CCC(c4nc5ccccc5[nH]4)CC3)C2=O)cc1 (configuration not stated)	95	1	-13	5	-8	106
Cc1cccc2c(N)c3c(nc12)CCCC3 (tested in a mixture with another compound)	118	1.8	19	-22	-8	109
Cc1csc(NC(=O)c2ccc3c(=O)n4c(nc3c2)CCCCC4)n1	121	1.9	148*	-23	-1	103
CCc1ccc(/C=C/C(=O)C2C(=O)c3ccccc3C2=O)cc1	65	1.1	20	39*	52*	62
CN1/C(=C\C=Nc2cc(S(=O)(=O)N3CCOCC3)ccc2N2CCOCC2)C(C)(C)c2ccccc21	94	0.97	2	6	24	81
COCCn1c(SCC(=O)c2c[nH]c3ccccc23)nnc1-c1ccncc1	97	0.97	2	4	-42	136*
COc1ccc(/C(N)=N/OC(=O)Oc2ccccc2)cc1OC	97	0.92	3	4	-4	106
Cc1cccc(C(=O)Nc2sc(C)c(-c3ccccc3)c2C#N)c1	133*	3.5*	27	-36	11	94
O=C(Nc1ccc2c(c1)CCC2)c1cnc(Cl)c(Cl)c1	135*	3.8*	149*	-37	-3	108
CC(=Nc1ccccc1)C1=C(O)COC1=O	106	1.2	5	-7	5	102
Cc1ccc(CNc2ccc(N3CCOCC3)cc2)s1	145*	3.2	84	-49	0	103
Cc1nn(Cc2ccc(C(=O)Nc3ccc(Br)c4cccnc34)o2)c(C)c1Br	97	.	-8	1	-2	104
CCOC(=O)CSc1ccc(-c2nc3cc(C)c(C)cc3[nH]2)cn1	110	0.88	16	-11	15	90
O=C(Oc1ccccc1C(=O)Nc1ccccc1)c1ccccc1Br	90	3.7*	-59	11	24	83
Cc1n[nH]c(C)c1S(=O)(=O)N(CC(=O)NC1CCCC1)c1ccc(C(C)C)cc1	92	0.59	25	8	15	95
Cc1cc(C(=O)COC(=O)CCc2nc3ccccc3s2)c(C)n1C	101	0.97	9	-1	6	99
COc1ccc(OC)c(C(=O)COC(=O)c2cccnc2Cl)c1	83	1.4	8	18	21	85
Cn1c(SCc2n[nH]c(=S)n2-c2ccccc2)nnc1-c1ccccc1	107	1.2	-7	-8	0	100
COc1ccc(-c2cc(-c3ccccc3)n[nH]2)c(O)c1	99	7.9*	190*	-1	20	89
CC(=O)Nc1nc(-c2ccc3c(c2)CCO3)cs1	141*	2.6	80	-44	28	82
